Measurements: ChEMBL document CHEMBL1144012, “Indole- and indolizine-glyoxylamides displaying cytotoxicity against multidrug resistant cancer cell lines” (Bioorg Med Chem Lett, 2008)

Legend:
Type in all cases: functional, cell-based
[1] = Cytotoxicity against human HL60/TX1000 cells after 72 hrs by MTT assay; settings: HL60/TX1000, 72 h
Outline: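 HL-60/TX1000 cells (Taxol-resistant HL-60 subline selected by stepwise Taxol exposure; overexpress MDR1/P-glycoprotein) grown in RPMI1640 with 10% FC plus penicillin/streptomycin, split every third day, set to 2 · 10⁵ cells/mL the day before the experiment, and used in exponential growth. Compounds were diluted into medium from 1 mM DMSO stock and tested at various concentrations for 72 h. IC50 was read by […] tetrazolium assay.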

DU-145 = assay: Cytotoxicity against human DU145 cells after 72 hrs […]; settings: DU-145, 72 h
HL-60 = assay: Cytotoxicity against human HL60 cells after 72 hrs […]; settings: HL-60, 72 h
[2] = Cytotoxicity against human MDA435 cells after 72 hrs […]; settings: MDA-MB-435, 72 h
P388 = assay: Cytotoxicity against mouse P388 cells after 72 hrs […]; settings: P388, 72 h
[3] = Cytotoxicity against human MESSA cells after 72 hrs […]; settings: MES-SA
[4] = Cytotoxicity against human MESSA/DX5 cells after 72 hrs […]; settings: MES-SA/Dx5, 72 h

Row | SMILES | IC50 [1] | other results
1 | Cc1cc(NC(=O)C(=O)c2cn(Cc3ccc(Cl)cc3)c3ccccc23)sn1 | 10 nM | 
2 | CC(C)(C)c1csc(NC(=O)C(=O)c2cn(Cc3ccc(Cl)cc3)c3ccccc23)n1 | 5000 nM | 
3 | Cc1cc(NC(=O)C(=O)c2cn(Cc3ccc(Cl)cc3)c3ccccc23)no1 | 50 nM | 
4 | O=C(Nc1nncs1)C(=O)c1cn(Cc2ccc(Cl)cc2)c2ccccc12 | 100 nM | 
5 | Cc1cnc(NC(=O)C(=O)c2cn(Cc3ccc(Cl)cc3)c3ccccc23)s1 | 50 nM | 
6 | O=C(Nc1noc2ccccc12)C(=O)c1cn(Cc2ccc(Cl)cc2)c2ccccc12 | > 10000 nM | 
7 | Cc1cc(NC(=O)C(=O)c2cn(Cc3ccc(Cl)cc3)c3ccccc23)on1 | 50 nM | 
8 | O=C(Nc1ccncc1)C(=O)c1cn(Cc2ccc(Cl)cc2)c2ccccc12 [INDIBULIN] | 50 nM | 
9 | O=C(Nc1ccc2ncccc2c1)C(=O)c1cn(Cc2ccc(Cl)cc2)c2ccccc12 | 50 nM | 
10 | Cc1ccc2cc(NC(=O)C(=O)c3cn(Cc4ccc(Cl)cc4)c4ccccc34)ccc2n1 | 500 nM | 
11 | O=C(Nn1cnnc1)C(=O)c1cn(Cc2ccc(Cl)cc2)c2ccccc12 | > 10000 nM | 
12 | Cc1cc(NC(=O)C(=O)c2cc(Cc3ccc(C#N)cc3)n3ccccc23)sn1 [ROSABULIN] | 20 nM | IC50 (DU-145): 50 nM; IC50 (HL-60): 50 nM; IC50 [2]: 50 nM; IC50 (P388): 10 nM; IC50 [3]: 10 nM; IC50 [4]: 50 nM
13 | NC(=O)c1ccc(NC(=O)C(=O)c2cn(Cc3ccc(Cl)cc3)c3ccccc23)nc1 | 50 nM | 
14 | Cc1nsc(NC(=O)C(=O)c2cn(Cc3ccc(Cl)cc3)c3ccccc23)c1Cl | 5000 nM | 
15 | CC(=O)O[C@H]1C(=O)[C@@]2(C)[C@H]([C@H](OC(=O)c3ccccc3)[C@]3(O)C[C@H](OC(=O)[C@H](O)[C@@H](NC(=O)c4ccccc4)c4ccccc4)C(C)=C1C3(C)C)[C@]1(OC(C)=O)CO[C@@H]1C[C@@H]2O [PACLITAXEL] |  | IC50 (P388): 10 nM
16 | CSc1nnc(NC(=O)C(=O)c2cn(Cc3ccc(Cl)cc3)c3ccccc23)s1 | 1000 nM | 
17 | O=C(Nc1ccccn1)C(=O)c1cn(Cc2ccc(Cl)cc2)c2ccccc12 | > 10000 nM | 
18 | O=C(Nc1ccno1)C(=O)c1cn(Cc2ccc(Cl)cc2)c2ccccc12 | 50 nM | 
19 | Cc1cc(NC(=O)C(=O)c2cc(Cc3ccc(Cl)cc3)n3ccccc23)sn1 | 60 nM | 
20 | O=C(Nc1ccon1)C(=O)c1cn(Cc2ccc(Cl)cc2)c2ccccc12 | 50 nM | 
21 | C[n+]1ccc(NC(=O)C(=O)c2cn(Cc3ccc(Cl)cc3)c3ccccc23)cc1 | > 10000 nM | 
22 | O=C(Nc1cccc2cccnc12)C(=O)c1cn(Cc2ccc(Cl)cc2)c2ccccc12 | > 10000 nM | 
23 | O=C(Nc1cccnc1)C(=O)c1cn(Cc2ccc(Cl)cc2)c2ccccc12 | 6000 nM | 
